Calls of active or inactive are those of the source. The calls are words filed in the database; no cut-off is given here.

Data set [1] can be described thus: Binding affinity to biotin-labeled 18-mer duplex DNA hairpin (unknown origin) at 40 uM after 30 mins by SPR analysis.
Data set [2] is described as follows: Binding affinity to biotin-labeled Pu22 c-myc G-quadruplex DNA (unknown origin) by SPR analysis.
The target in data set [3] is T1, Nucleoside diphosphate kinase B (Homo sapiens, UniProt P22392). In words: Binding affinity to NM23-H2 in human SiHa cells assessed as disruption of protein interaction with c-myc G-quadruplex DNA by measuring decrease in c-MYC mRNA level at 2 uM after 9 hrs by RT-PCR analysis. It is filed as cell-based. The essentials:
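SiHa cells treated at 0, 0.5, 1.0, 2.0 μM for 9 h; TRIzol RNA, 1.5 μg reverse-transcribed with oligo(dT); semiquantitative PCR, 30 cycles, 58 °C annealing; bands normalized to β-actin, untreated 100%; three repeats.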

Data set [4] deals with T1, Nucleoside diphosphate kinase B. Description: Binding affinity to NM23-H2 (unknown origin) by SPR analysis.
For data set [5] the target is unchanged. In words: Binding affinity to N-terminal NT-647-NHS labeled NM23-H2 (unknown origin) after 30 mins by MST analysis. The essentials: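 NM23-H2 N-terminally labeled with RED-NHS dye (20 μM protein, 30 min dark, RT), free dye removed; 200 nM labeled protein with compound from 500 μM, 16 twofold steps, 30 min RT in 50 mM Tris-HCl pH 7.4, 150 mM NaCl, 10 mM MgCl2, 0.05% Tween-20; KD at half-plateau.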

Data set [6] is described as follows: Binding affinity to Htg21 telomeric G-quadruplex DNA (unknown origin) at 40 uM after 30 mins by SPR analysis.
Data set [7] deals with SiHa. In words: Antiproliferative activity against human SiHa cells after 48 hrs by MTT assay. It is filed as functional, cell-based.
In data set [8] the target is T1, Nucleoside diphosphate kinase B. In words: Binding affinity to NM23-H2 in human SiHa cells assessed as disruption of protein interaction with c-myc G-quadruplex DNA by measuring decrease in c-MYC protein expresson at 2 uM after 48 hrs by Western blot analysis. The data set is classed as cell-based. The gist of the method:
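SiHa cells treated 48 h; lysates (30 μg) on 10% SDS-PAGE, nitrocellulose, anti-c-MYC overnight at 4 °C, HRP secondary, chemiluminescence; β-actin internal control; three repeats.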

Data set [9] has as its system Mus musculus. Description: Toxicity in BALB/C nude mouse xenografted with human SiHa cells assessed as change in body weight at 1 mg/kg, ip administered daily after 3 weeks. It is filed as organism-based. The following applies: in vivo, 504 h. The gist of the method: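 SiHa cells implanted in the right armpit of BALB/c nu/nu mice. At approximately 50 mm3, mice randomized (n = 8/group) to vehicle, compound 2.5 or 5.0 mg/kg, or doxorubicin 1.0 mg/kg, given ip daily for 3 weeks. Body weight and signs of pain, distress or discomfort monitored; tumors excised and weighed. Data given as mean ± SEM, t test against vehicle.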

For data set [10], the system named is SiHa. Description: Antitumor activity against human SiHa cells xenografted in BALB/C nude mouse assessed as tumor weight at 1 mg/kg, ip administered daily after 3 weeks (reference value: 511.6 mg). The data set is classed as functional.
Data set [11] relates to SiHa. In words: Antitumor activity against human SiHa cells xenografted in BALB/C nude mouse assessed as tumor growth inhibition at 1 mg/kg, ip administered daily after 3 weeks relative to control. It is filed as functional. The settings on record: 504 h, read-out: TGI.
Data set [12] addresses T1, Nucleoside diphosphate kinase B. In words: Binding affinity to NM23-H2 (unknown origin) assessed as ratio of Kd for protein interaction with biotin-labeled Pu22 c-myc G-quadruplex DNA in presence and absence of compound after 1 hr by ELISA.
Data set [13] has the same target. In words: Binding affinity to NM23-H2 (unknown origin) up to 40 uM by SPR analysis.

T1 sequence (P22392 whole entry): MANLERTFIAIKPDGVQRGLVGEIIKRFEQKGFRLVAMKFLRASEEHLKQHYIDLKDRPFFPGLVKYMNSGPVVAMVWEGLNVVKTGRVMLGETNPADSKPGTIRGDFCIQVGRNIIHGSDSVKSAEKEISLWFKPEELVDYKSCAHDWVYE

`O=C(NCCCN1CCCC1)c1ccc(/C=C2\CCn3c2nc2cc(NCCN4CCCC4)c(F)cc2c3=O)cc1`: the result in data set [1] and in data set [6] was inactive. For the same compound, the Kd in data set [2] came to 2.7 µM; in [4], 19.8 µM; in [5], 18 µM. In addition, the result in [3] and in data set [8] was Active. For the same compound, the IC50 in data set [7] was determined as 16.4 µM.
Regarding `COc1cccc2c1C(=O)c1c(O)c3c(c(O)c1C2=O)C[C@@](O)(C(=O)CO)C[C@@H]3O[C@H]1C[C@H](N)[C@H](O)[C@H](C)O1` [DOXORUBICIN], the Activity result is “Toxic” in data set [9] and 165.9 mg in data set [10]. Further, in data set [11], the inhibition in vivo at 1 mg/kg came out at 67.6%.
In the case of `CC(=O)Oc1ccc(/C=C2\CCn3c2nc2cc(NCCCN(C)C)c(F)cc2c3=O)cc1`, the outcome in data set [1] and in [6] was inactive. The Kd amounted to 35.8 µM in [2], 10.1 µM in data set [4] and 18.9 µM in data set [5].
In the case of `CCN(CC)CCCNC(=O)c1ccc(/C=C2\CCn3c2nc2cc(NCCN4CCCC4)c(F)cc2c3=O)cc1`, the Kd is 3.8 µM in [2] and 7.6 µM in data set [4].
Regarding `O=c1c2cc(F)c(NCCCN3CCOCC3)cc2nc2n1CC/C2=C\c1ccc(OCc2ccccc2)cc1`, the outcome in data set [1] and in [6] was inactive. Besides, the Kd came out at 18.4 µM in data set [4] and 22.3 µM in data set [5]. For the same compound, in data set [12], the Ratio was in the range of 2.1 to 2.6.
Turning to `CCN(CC)CCCNc1cc2nc3n(c(=O)c2cc1F)CC/C3=C\c1ccc(OCc2ccccc2)cc1O`, the result in [1] and in data set [6] was inactive. Further, the dissociation constant (Kd) in data set [4] was 4.6 µM; in data set [5], 3.4 µM. The Ratio in [12] was over 3.
Turning to `CCN(CC)CCCNc1cc2nc3n(c(=O)c2cc1F)CC/C3=C\c1ccc(N(CC)CC)cc1`, the result in data set [1], in data set [6] and in data set [13] was inactive. The compound further registered a Kd in [5] of 48.5 µM. Also, the Ratio in [12] lay within 2.1 to 2.6.
As for `CN(C)CCNc1cc2nc3n(c(=O)c2cc1F)CC/C3=C\c1ccc(OCc2ccccc2)cc1O`, the result in data set [1] and in data set [6] was inactive. The dissociation constant (Kd) in [4] worked out at 8.1 µM; in data set [5], 6.4 µM. The Ratio in data set [12] is over 3.
As for `O=C(CCN1CCCC1)Nc1ccc(/C=C2\CCCn3c2nc2cc(NC(=O)CCN4CCCC4)ccc2c3=O)cc1`, the outcome in [1] and in [6] was inactive. In addition, the outcome in data set [3] and in data set [8] was Active. Also, the Kd in [4] is 10.4 µM; in [5] it was 24.6 µM. Besides, the Ratio in data set [12] was 2.3.
Turning to `O=c1c2cc(F)c(NCCN3CCCCC3)cc2nc2n1CC/C2=C\c1ccc(OCc2ccccc2)cc1O`, the result in data set [1] and in data set [6] was inactive. Further, the Kd in data set [4] amounted to 12.2 µM; in data set [5], 7.6 µM. Also, in data set [12], the Ratio is over 3.
Regarding `O=c1c2cc(F)c(NCCCN3CCCC3)cc2nc2n1CC/C2=C\c1ccc(OCc2ccccc2)cc1O`, the result in data set [1] and in data set [6] was inactive. Moreover, the results for the Kd in [4] and in [5] were 11.5 µM and 10.8 µM, respectively. The Ratio in data set [12] is over 3.
